Experimental data: ChEMBL document CHEMBL3091448, “Identification of potent and selective cathepsin S inhibitors containing different central cyclic scaffolds” (J Med Chem, 2013)

Key:
Homo sapiens = species: Homo sapiens; test: Selectivity ratio of IC50 for human cathepsin-K to IC50 for human cathepsin-S
Cathepsin K = target: T1, Cathepsin K (Homo sapiens, UniProt P43235); test: Inhibition of human cathepsin-K using Z-Leu-Arg-AMC as substrate up to 20 mins by fluorescence assay
T1 sequence (P43235 whole entry): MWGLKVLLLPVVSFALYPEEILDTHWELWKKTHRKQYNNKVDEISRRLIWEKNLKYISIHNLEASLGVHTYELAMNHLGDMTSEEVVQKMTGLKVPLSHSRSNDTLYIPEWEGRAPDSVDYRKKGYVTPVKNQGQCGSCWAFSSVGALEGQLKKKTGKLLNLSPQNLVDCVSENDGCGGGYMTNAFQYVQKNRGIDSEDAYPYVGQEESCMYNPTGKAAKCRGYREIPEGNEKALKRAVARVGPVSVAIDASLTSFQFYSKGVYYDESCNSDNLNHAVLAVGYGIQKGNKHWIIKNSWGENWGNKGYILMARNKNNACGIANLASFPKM
Procedure, shortened: (§1)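 Fluorogenic quenched-peptide cleavage assay. Enzymes at 1 nM in 100 mM potassium phosphate pH 6.5, 5 mM EDTA-Na, 0.001% Triton X-100 and 5 mM DTT. Enzyme was added to the compound dilutions, then 20 μM substrate started the reaction: Z-Val-Val-Arg-AMC, or Z-Leu-Arg-AMC for CatK. Fluorescence (ex 360/em 465 nm) was read over 20 min. IC50 is the mean of ≥2 independent experiments.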

A20 = test: Inhibition of ovalbumin-induced antigen presentation in mouse A20 cells treated 1 hr before ovalbumin addition incubated for 16 hrs followed by co-cultured with DO10.10 T-cell hybridoma cells for 24 hrs assessed as IL-2 production by luminex single-bead analysis; type: functional, cell-based
Procedure, shortened: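 A20 cells were seeded at 3 × 10⁵/mL and preincubated with compound for 1 h. Ovalbumin was then added (5 mg/mL final) for 16 h. Cells were washed three times with PBS, then DO10.10 T-cell hybridoma cells (2 × 10⁵/mL) were added. After 24 h, IL-2 was quantified by Luminex single-bead assay using two anti-IL-2 antibodies. IC50 is the mean of ≥2 independent experiments.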

Cathepsin B = Cathepsin B (Homo sapiens, UniProt P07858); test: Inhibition of human cathepsin-B using Z-Val-Val-Arg-AMC as substrate up to 20 mins by fluorescence assay; procedure, shortened: as §1
Cathepsin S [1] = target: Cathepsin S (Homo sapiens, UniProt P25774); test: Inhibition of human cathepsin-S using Z-Val-Val-Arg-AMC as substrate up to 20 mins by fluorescence assay; procedure, shortened: as §1
Procathepsin L = Procathepsin L (Homo sapiens, UniProt P07711); test: Inhibition of human cathepsin-L using Z-Val-Val-Arg-AMC as substrate up to 20 mins by fluorescence assay; procedure, shortened: as §1
Cathepsin S [2] = target: Cathepsin S (Mus musculus, UniProt O70370); test: Inhibition of mouse cathepsin-S using Z-Val-Val-Arg-AMC as substrate up to 20 mins by fluorescence assay; procedure, shortened: as §1
[3] = Effective permeability of the compound by PAMPA; type: ADME; details: read-out: Peff
[4] = Clearance in C57Bl/6 mouse at 2 mg/kg, iv and 9 mg/kg, po; type: ADME, organism-based; details: in vivo
Procedure, shortened: (§2)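 Male C57Bl/6 mice, 8 weeks old, 24−29 g. Dosing was by oral gavage at 9 mg/kg as an aqueous microsuspension in gelatin/NaCl (7.5%/0.62%), or by iv bolus at 2 mg/kg in aqueous NaCl/30% 1-methyl-2-pyrrolidone. Terminal blood (n = 2 per time point) was collected into EDTA tubes and spun at 4 °C to obtain plasma. Plasma levels were measured by LC−MS/MS after acetonitrile precipitation. Values are the mean of two experiments.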

Mus musculus [5] = test: Dose normalized AUC in C57Bl/6 mouse at 2 mg/kg, iv; type: ADME, organism-based; parameters: dose 2 mg/kg, route intravenous; details: in vivo; procedure, shortened: as §2
[6] = Half life in C57Bl/6 mouse at 9 mg/kg, po; type: ADME, organism-based; parameters: dose 9 mg/kg, route oral; details: in vivo; procedure, shortened: as §2
[7] = Oral bioavailability in C57Bl/6 mouse at 9 mg/kg; type: ADME, organism-based; details: in vivo; procedure, shortened: as §2
[8] = Half life in C57Bl/6 mouse at 2 mg/kg, iv; type: ADME, organism-based; parameters: dose 2 mg/kg, route intravenous; details: in vivo; procedure, shortened: as §2
Plasma = test: Metabolic stability in human plasma assessed as compound remaining at 1000 ng/mL after 5 hrs; type: ADME, cell-free
[9] = Volume of distribution at steady state in C57Bl/6 mouse at 2 mg/kg, iv and 9 mg/kg, po; type: ADME, organism-based; details: in vivo, read-out: Vdss; procedure, shortened: as §2
Mus musculus [10] = test: Reduction of ovalbumin-induced IL-2 production in po dosed DO10.11 transgenic BALB/c mouse administered 30 mins before ovalbumin challenge measured after 4 hrs by luminex single-bead analysis; type: functional
Procedure, shortened: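 DO10.11 BALB/c mice carrying a transgenic ovalbumin-peptide TCR were dosed orally with compound, then challenged iv with 1.0 mg low-endotoxin ovalbumin. Plasma IL-2 was measured at 4 h by Luminex bead assay using two anti-IL-2 antibodies. Groups had n = 8, and reduction was expressed versus the ovalbumin challenge group (ANOVA with Dunnett test).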

[11] = Metabolic stability in NMRI mouse plasma assessed as compound remaining at 1000 ng/mL after 4 hrs; type: ADME, cell-free; details: read-out: Stability
Procedure, shortened: (§3)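 Heparinized pooled NMRI mouse plasma was spiked with compound at 1000 ng/mL and incubated at 37 °C in an orbital shaker. Aliquots (n = 3 per time point) were taken at 2 min, 1 h and 4 h and analysed by LC−MS/MS.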

Mus musculus [12] = test: Dose normalized AUC in C57Bl/6 mouse at 9 mg/kg, po; type: ADME, organism-based; parameters: dose 9 mg/kg, route oral; details: in vivo; procedure, shortened: as §2
[13] = Drug degradation in NMRI mouse plasma at 1000 ng/mL after 4 hrs; type: ADME, cell-free; details: read-out: Drug degradation; procedure, shortened: as §3

Cathepsin S (Mus musculus, UniProt O70370), sequence (O70370 whole entry): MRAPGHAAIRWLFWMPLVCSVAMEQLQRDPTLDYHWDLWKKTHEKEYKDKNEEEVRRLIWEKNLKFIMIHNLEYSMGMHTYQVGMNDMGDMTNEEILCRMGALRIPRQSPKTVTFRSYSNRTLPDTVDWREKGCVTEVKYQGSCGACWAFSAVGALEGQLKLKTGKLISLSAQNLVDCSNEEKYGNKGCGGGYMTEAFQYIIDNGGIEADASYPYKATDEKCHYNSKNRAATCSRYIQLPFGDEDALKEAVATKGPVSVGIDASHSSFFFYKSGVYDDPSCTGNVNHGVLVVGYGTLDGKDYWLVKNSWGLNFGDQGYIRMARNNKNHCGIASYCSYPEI
Procathepsin L, sequence (P07711 whole entry): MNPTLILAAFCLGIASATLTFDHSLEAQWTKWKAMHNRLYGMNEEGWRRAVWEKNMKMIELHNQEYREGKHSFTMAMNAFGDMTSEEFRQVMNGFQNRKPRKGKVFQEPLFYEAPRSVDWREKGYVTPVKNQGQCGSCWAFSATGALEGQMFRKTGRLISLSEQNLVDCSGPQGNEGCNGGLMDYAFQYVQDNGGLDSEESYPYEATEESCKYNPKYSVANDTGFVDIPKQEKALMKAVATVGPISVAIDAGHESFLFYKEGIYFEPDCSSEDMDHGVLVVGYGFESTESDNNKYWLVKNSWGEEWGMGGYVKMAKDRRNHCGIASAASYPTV
Cathepsin S (Homo sapiens, UniProt P25774), sequence (P25774 whole entry): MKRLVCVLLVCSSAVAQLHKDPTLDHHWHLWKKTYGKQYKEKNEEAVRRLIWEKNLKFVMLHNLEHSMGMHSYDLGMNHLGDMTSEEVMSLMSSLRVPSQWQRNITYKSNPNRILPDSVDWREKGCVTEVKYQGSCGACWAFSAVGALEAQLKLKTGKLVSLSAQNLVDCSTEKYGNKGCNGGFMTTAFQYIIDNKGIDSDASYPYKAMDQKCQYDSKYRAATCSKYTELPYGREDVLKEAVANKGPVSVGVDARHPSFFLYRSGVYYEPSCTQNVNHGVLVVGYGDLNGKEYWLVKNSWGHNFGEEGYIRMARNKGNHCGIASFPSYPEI

IC50 (Cathepsin K) | IC50 (A20) | IC50 (Cathepsin B) | IC50 (Cathepsin S [1]) | IC50 (Procathepsin L) | SMILES | further results
> 25 µM | 2 nM |  |  |  | N#CCNC(=O)[C@@H]1C[C@@H](S(=O)(=O)c2ccccc2C(F)(F)F)C[C@H]1C(=O)N1CCOCC1 | Ratio IC50 (Homo sapiens): > 20000
> 25 µM | 217 nM | > 25 µM | 13 nM | > 25 µM | N#CC1(NC(=O)[C@@H]2C[C@@H](S(=O)(=O)c3ccccc3)CN2C(=O)c2ccccc2)CC1 | IC50 (Cathepsin S [2]): 29 nM
> 25 µM | 16 nM | 13.1 µM | 1 nM | 4.1 µM | N#CC1(NC(=O)[C@@H]2C[C@@H](S(=O)(=O)c3ccccc3)C[C@H]2C(=O)N2CC3CCC(C2)O3)CC1 | 
> 25 µM | 2 nM | 0.7 µM |  | 1.9 µM | CC1CCN(C(=O)[C@@H]2C[C@H](S(=O)(=O)c3ccccc3)C[C@H]2C(=O)NC2(C#N)CC2)CC1 | Papp [3]: 4.6 ×10⁻⁶ cm/s
0.855 µM | 925 nM |  | 830 nM |  | N#CCNC(=O)[C@@H]1CC(F)(F)C[C@H]1C(=O)N1CCOCC1 | Ratio IC50 (Homo sapiens): 1
> 25 µM | 43 nM | > 25 µM | 3 nM | > 25 µM | CC(C)(C#N)NC(=O)[C@@H]1C[C@@H](S(=O)(=O)c2ccccc2)C[C@H]1C(=O)N1CCOCC1 | 
> 25 µM | 29 nM | 7.1 µM | 2 nM | 17 µM | N#CC1(NC(=O)[C@@H]2C[C@@H](S(=O)(=O)c3ccccc3)C[C@H]2C(=O)N2CCCC2)CC1 | 
> 25 µM | 4510 nM |  |  |  | N#CCNC(=O)[C@@H]1C[C@@H](S(=O)(=O)CC2CC2)C[C@H]1C(=O)N1CCOCC1 | Ratio IC50 (Homo sapiens): > 100
> 25 µM | 371 nM | 5.7 µM |  | 4.6 µM | N#CC1(NC(=O)[C@@H]2C[C@@H](S(=O)(=O)c3ccccc3)C[C@H]2C(=O)N2CCC(O)CC2)CC1 | Papp [3]: 0.2 ×10⁻⁶ cm/s
29.7 µM | 12 nM | 8.5 µM |  | 12.2 µM | N#CC1(NC(=O)[C@@H]2C[C@@H](S(=O)(=O)c3ccccc3)C[C@H]2C(=O)N2CCOCC2)CC1 | 
> 25 µM | 19 nM | 47.6 µM | 1 nM | 29.7 µM | CC(=O)N1C[C@H](S(=O)(=O)c2ccccc2Cl)C[C@H]1C(=O)NC1(C#N)CC1 | clearance [4]: 29 mL/min/kg; AUC/dose (Mus musculus [5]): 581 ng·h/mL; half-life [6]: 30 min; bioavailability [7]: 53%; half-life [8]: 18 min; Stability (Plasma): Stable; Vd [9]: 0.5 L/kg; Activity (Mus musculus [10]): Dose-dependent effect; ED50 (Mus musculus [10]): 5 mg/kg; remaining at 4 h, 1000 ng/mL [11]: 72%; IC50 (Cathepsin S [2]): 2 nM; AUC/dose (Mus musculus [12]): 309 ng·h/mL
> 25 µM | 4240 nM |  | 271 nM |  | N#CCNC(=O)[C@@H]1CN(S(=O)(=O)c2ccccc2)C[C@H]1C(=O)N1CCOCC1 | Ratio IC50 (Homo sapiens): > 90
> 25 µM | 5 nM | 3.6 µM |  | 4.2 µM | N#CC1(NC(=O)[C@@H]2C[C@@H](S(=O)(=O)c3ccccc3)C[C@H]2C(=O)N2CCCCC2)CC1 | 
> 25 µM | 118 nM |  | 18 nM |  | N#CCNC(=O)[C@@H]1CN(S(=O)(=O)c2ccccc2C(F)(F)F)C[C@H]1C(=O)N1CCOCC1 | Ratio IC50 (Homo sapiens): > 1000
> 25 µM | 572 nM | 63.3 µM | 7 nM | 16.2 µM | N#CC1(NC(=O)[C@@H]2C[C@@H](S(=O)(=O)c3ccccc3)C[C@H]2C(=O)N2CC(O)C2)CC1 | 
> 25 µM | 17 nM | 6.4 µM | 2 nM | 4.7 µM | CN1CCN(C(=O)[C@@H]2C[C@H](S(=O)(=O)c3ccccc3)C[C@H]2C(=O)NC2(C#N)CC2)CC1 | 
15.5 µM | 23 nM | 6.2 µM | 0.7 nM | 11.7 µM | N#CCNC(=O)[C@@H]1C[C@@H](S(=O)(=O)c2ccccc2)C[C@H]1C(=O)N1CCOCC1 | Ratio IC50 (Homo sapiens): > 20000; clearance [4]: 39 mL/min/kg; AUC/dose (Mus musculus [5]): 427 ng·h/mL; half-life [6]: 54 min; bioavailability [7]: 18%; half-life [8]: 18 min; Stability (Plasma): Stable; Vd [9]: 0.5 L/kg; remaining at 4 h, 1000 ng/mL [11]: 99%; IC50 (Cathepsin S [2]): 1 nM; AUC/dose (Mus musculus [12]): 77 ng·h/mL
> 25 µM | 44 nM | 39.4 µM | 10 nM | 33.6 µM | N#CC1(NC(=O)[C@@H]2C[C@@H](S(=O)(=O)c3ccccc3)C[C@H]2C(=O)N2CCC2)CC1 | 
> 25 µM | 391 nM | > 25 µM | 26 nM | > 25 µM | N#CC1(NC(=O)[C@@H]2C[C@@H](S(=O)(=O)c3ccccc3)C[C@H]2C(=O)Nc2ccc(F)cc2)CC1 | 
> 25 µM | 91 nM | 22.9 µM | 6 nM | 24.9 µM | CN(C)C(=O)[C@@H]1C[C@H](S(=O)(=O)c2ccccc2)C[C@H]1C(=O)NC1(C#N)CC1 | 
> 25 µM | 816 nM | 38 µM | 4 nM | 15.8 µM | N#CC1(NC(=O)[C@@H]2C[C@@H](S(=O)(=O)c3ccccc3)C[C@H]2C(=O)N2CCS(=O)(=O)CC2)CC1 | Papp [3]: 0.2 ×10⁻⁶ cm/s
> 25 µM | 1 nM | 3.2 µM |  | 2.7 µM | C[C@@H]1CN(C(=O)[C@@H]2C[C@H](S(=O)(=O)c3ccccc3)C[C@H]2C(=O)NC2(C#N)CC2)C[C@H](C)O1 | 
> 25 µM | 1340 nM | 13.3 µM |  | 2.6 µM | N#CC1(NC(=O)[C@@H]2C[C@@H](S(=O)(=O)c3ccccc3)C[C@H]2C(=O)N2CCNCC2)CC1 | 
0.016 µM |  |  | 640 nM |  | COc1ccc(C(C#N)NC(=O)[C@@H]2CCCC[C@@H]2NC(=O)/C=C/c2ccccc2)cc1OC (some centres not stated) | 
> 25 µM | 248 nM | 29.7 µM |  | 22.2 µM | N#CC1(NC(=O)[C@@H]2C[C@@H](S(=O)(=O)c3ccccc3)C[C@H]2C(=O)N2CC3(COC3)C2)CC1 | 
> 25 µM | 208 nM |  | 12 nM |  | N#CCNC(=O)[C@@H]1CN(S(=O)(=O)c2ccccc2Cl)C[C@H]1C(=O)N1CCOCC1 | Ratio IC50 (Homo sapiens): > 1000
> 25 µM | 3 nM |  |  |  | N#CCNC(=O)[C@@H]1C[C@@H](S(=O)(=O)c2ccccc2Cl)C[C@H]1C(=O)N1CCOCC1 | Ratio IC50 (Homo sapiens): > 20000
> 25 µM | 236 nM | > 25 µM |  | > 25 µM | N#CC1(NC(=O)[C@@H]2C[C@@H](S(=O)(=O)c3ccccc3)C[C@H]2C(=O)N2CCOCC2)CCC1 | 
> 25 µM | 2 nM |  | 0.3 nM | 8.3 µM | N#CC1(NC(=O)[C@@H]2C[C@@H](S(=O)(=O)c3ccccc3Cl)CN2C(=O)C2CCCCC2)CC1 | metabolised at 4 h, 1000 ng/mL [13]: > 90%; IC50 (Cathepsin S [2]): 0.2 nM
